Measurements from ChEMBL document CHEMBL3392966, “Antiproliferative activity of synthetic fatty acid amides from renewable resources” (Bioorg Med Chem, 2015).
Converted amounts (≈) assume the structure as drawn.

Assays:
HaCaT [1] = test: Cytotoxicity against human HaCaT cells assessed as tumor growth inhibition after 48 hrs by sulforhodamine B assay; type: cell-based
In short: (§1)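 Non-tumor lines (human HaCaT keratinocytes; Vero) in RPMI 1640 with 5% FBS, with penicillin/streptomycin added to experimental cultures. 48 h exposure at 0.25–250 µg/mL (DMSO/RPMI), 37 °C, 5% CO2. TCA fixation at time zero and at end, sulforhodamine B protein stain, absorbance 540 nm. TGI (total growth inhibition) from non-linear regression of the dose-response curve.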

U-251 [2] = test: Antiproliferative activity against human U251 cells after 48 hrs by sulforhodamine B assay; type: functional; conditions: U-251, 48 h
In short: (§2)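 Tumor cells grown in RPMI 1640 with 5% fetal bovine serum, with penicillin/streptomycin in experimental cultures. Exposed in 96-well plates to samples in DMSO/RPMI at 0.25, 2.5, 25 and 250 µg/mL, 37 °C, 5% CO2, 48 h. Fixed with 50% trichloroacetic acid before (T0) and after treatment, protein stained with sulforhodamine B and read at 540 nm. GI50, TGI and LC50 in µg/mL from dose-response curves by non-linear regression.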

U-251 [3] = test: Antiproliferative activity against human U251 cells assessed as tumor growth inhibition after 48 hrs by sulforhodamine B assay; type: functional; conditions: U-251, 48 h; in short: as §2
HaCaT [4] = test: Cytotoxicity against human HaCaT cells after 48 hrs by sulforhodamine B assay; type: cell-based
MCF7 [5] = test: Antiproliferative activity against human MCF7 cells assessed as tumor growth inhibition after 48 hrs by sulforhodamine B assay; type: functional; conditions: MCF7, 48 h; in short: as §2
[6] = Antiproliferative activity against human PC3 cells assessed as tumor growth inhibition after 48 hrs by sulforhodamine B assay; type: functional; conditions: PC-3, 48 h; in short: as §2
NCI-H460 [7] = test: Antiproliferative activity against human NCI-H460 cells assessed as tumor growth inhibition after 48 hrs by sulforhodamine B assay; type: functional; conditions: NCI-H460, 48 h; in short: as §2
786-0 [8] = test: Antiproliferative activity against human 786-0 cells assessed as tumor growth inhibition after 48 hrs by sulforhodamine B assay; type: functional; conditions: 786-0, 48 h; in short: as §2
[9] = Antiproliferative activity against human OVCAR3 cells after 48 hrs by sulforhodamine B assay; type: functional; conditions: OVCAR-3, 48 h; in short: as §2
NCI/ADR-RES [10] = test: Antiproliferative activity against human NCI/ADR-RES cells after 48 hrs by sulforhodamine B assay; type: functional; in short: as §2
MCF7 [11] = test: Antiproliferative activity against human MCF7 cells after 48 hrs by sulforhodamine B assay; type: functional; conditions: MCF7, 48 h; in short: as §2
NCI-H460 [12] = test: Antiproliferative activity against human NCI-H460 cells after 48 hrs by sulforhodamine B assay; type: functional; conditions: NCI-H460, 48 h; in short: as §2
[13] = Antiproliferative activity against human OVCAR3 cells assessed as tumor growth inhibition after 48 hrs by sulforhodamine B assay; type: functional; conditions: OVCAR-3, 48 h; in short: as §2
[14] = Antiproliferative activity against human PC3 cells after 48 hrs by sulforhodamine B assay; type: functional; conditions: PC-3, 48 h; in short: as §2
786-0 [15] = test: Antiproliferative activity against human 786-0 cells after 48 hrs by sulforhodamine B assay; type: functional; conditions: 786-0, 48 h; in short: as §2
NCI/ADR-RES [16] = test: Antiproliferative activity against human NCI/ADR-RES cells assessed as tumor growth inhibition after 48 hrs by sulforhodamine B assay; type: functional; in short: as §2
U-251 [17] = test: Cytotoxicity against human U251 cells; type: cell-based
Vero [18] = test: Cytotoxicity against african green monkey Vero cells assessed as tumor growth inhibition after 48 hrs by sulforhodamine B assay; type: cell-based; conditions: chlorocebus sabaeus; in short: as §1
Vero [19] = test: Cytotoxicity against african green monkey Vero cells after 48 hrs by sulforhodamine B assay; type: cell-based; conditions: chlorocebus sabaeus

Row | SMILES | TGI (HaCaT [1]) [µg/mL] | GI50 (U-251 [2]) [µg/mL] | TGI (U-251 [3]) [µg/mL] | LC50 (HaCaT [4]) [µg/mL] | TGI (MCF7 [5]) [µg/mL] | TGI [6] [µg/mL] | TGI (NCI-H460 [7]) [µg/mL] | TGI (786-0 [8]) [µg/mL] | GI50 [9] [µg/mL] | GI50 (NCI/ADR-RES [10]) [µg/mL] | GI50 (MCF7 [11]) [µg/mL] | GI50 (NCI-H460 [12]) [µg/mL] | TGI [13] [µg/mL] | GI50 [14] [µg/mL] | GI50 (786-0 [15]) [µg/mL] | TGI (NCI/ADR-RES [16]) [µg/mL] | LC50 (U-251 [17]) [µg/mL] | TGI (Vero [18]) [µg/mL] | LC50 (Vero [19]) [µg/mL]
1 | CCCCCC[C@@H](O)C/C=C\CCCCCCCC(=O)NCc1ccccc1 | 66.5 (≈ 172 µM) | 8.6 (≈ 22.2 µM) | 47.5 (≈ 123 µM) | 30.8 (≈ 79.5 µM) | 104 (≈ 270 µM) | 123 (≈ 316 µM) | 179 (≈ 461 µM) | 71.5 (≈ 184 µM) | 31.6 (≈ 81.5 µM) | 8.6 (≈ 22.2 µM) | 37.8 (≈ 97.5 µM) | 32.3 (≈ 83.3 µM) | 86 (≈ 222 µM) | 123 (≈ 316 µM) | 32.3 (≈ 83.3 µM) | 46.6 (≈ 120 µM) |  |  | 
2 | CCCCCC[C@@H](O)C/C=C\CCCCCCCC(=O)N[C@@H](C)c1ccccc1 |  | 3.6 (≈ 8.96 µM) | 13.9 (≈ 34.6 µM) | 9.7 (≈ 24.2 µM) | 84.5 (≈ 210 µM) | 142 (≈ 353 µM) | 132 (≈ 329 µM) | 60.1 (≈ 150 µM) | 11.1 (≈ 27.6 µM) | 1.9 (≈ 4.73 µM) | 5.1 (≈ 12.7 µM) | 8.3 (≈ 20.7 µM) | > 250 | 11.7 (≈ 29.1 µM) | 6.7 (≈ 16.7 µM) | > 250 | 63.6 (≈ 158 µM) |  | 
3 | CCCCCC[C@@H](O)C/C=C\CCCCCCCC(=O)N1CCCC1 |  | 1.5 (≈ 4.27 µM) | 4.4 (≈ 12.5 µM) |  | 1.5 (≈ 4.27 µM) | 4.3 (≈ 12.2 µM) | 6.2 (≈ 17.6 µM) | 6.9 (≈ 19.6 µM) | 4.3 (≈ 12.2 µM) | 4 (≈ 11.4 µM) | 4.4 (≈ 12.5 µM) | 6.9 (≈ 19.6 µM) | 4.1 (≈ 11.7 µM) | 6.2 (≈ 17.6 µM) | 4.1 (≈ 11.7 µM) | 4 (≈ 11.4 µM) |  | 6.8 (≈ 19.3 µM) | 4 (≈ 11.4 µM)
4 | CCCCC/C=C\C/C=C\CCCCCCCC(=O)N1CCCC1 |  | 4.2 (≈ 12.6 µM) | 12 (≈ 36 µM) |  | 27.5 (≈ 82.4 µM) | 32.6 (≈ 97.7 µM) | 36.6 (≈ 110 µM) | 21.9 (≈ 65.7 µM) | 5.7 (≈ 17.1 µM) | 4.7 (≈ 14.1 µM) | 4.2 (≈ 12.6 µM) | 7 (≈ 21 µM) | 33.9 (≈ 102 µM) | 4.7 (≈ 14.1 µM) | 4.7 (≈ 14.1 µM) | 7.7 (≈ 23.1 µM) | 44.4 (≈ 133 µM) | 45.1 (≈ 135 µM) | 13.7 (≈ 41.1 µM)
5 | CCCCCCCC/C=C\CCCCCCCC(=O)NCc1ccccc1 | > 250 | 55.4 (≈ 149 µM) | > 250 | 92 (≈ 248 µM) | > 250 | > 250 | > 250 | > 250 | 103 (≈ 278 µM) | 50.3 (≈ 135 µM) | 53.4 (≈ 144 µM) | 94.9 (≈ 255 µM) | > 250 | 107 (≈ 288 µM) | 104 (≈ 281 µM) | > 250 |  |  | 
6 | CCCCCCCC/C=C\CCCCCCCC(=O)N[C@H](C)c1ccccc1 |  | 6.1 (≈ 15.8 µM) | 28.3 (≈ 73.4 µM) |  | 40.8 (≈ 106 µM) | 162 (≈ 419 µM) | 106 (≈ 274 µM) | 84.8 (≈ 220 µM) | 56.9 (≈ 148 µM) | 3 (≈ 7.78 µM) | 6.1 (≈ 15.8 µM) | 36.6 (≈ 94.9 µM) | > 250 | 46.9 (≈ 122 µM) | 26.8 (≈ 69.5 µM) | 35.3 (≈ 91.5 µM) |  | 43 (≈ 112 µM) | 10.3 (≈ 26.7 µM)
7 | CCCCCCCC/C=C\CCCCCCCC(=O)N1CCCC1 |  | 3.8 (≈ 11.3 µM) | 5.8 (≈ 17.3 µM) |  | > 250 | 21.9 (≈ 65.3 µM) | 153 (≈ 456 µM) | 23.3 (≈ 69.4 µM) | 11.5 (≈ 34.3 µM) | 0.2 (≈ 0.596 µM) | 5.2 (≈ 15.5 µM) | 45.6 (≈ 136 µM) | 14 (≈ 41.7 µM) | 13 (≈ 38.7 µM) | 5.2 (≈ 15.5 µM) | 5.6 (≈ 16.7 µM) | 14.2 (≈ 42.3 µM) | 10.6 (≈ 31.6 µM) | 3.9 (≈ 11.6 µM)
8 | CCCCCC[C@@H](O)C/C=C\CCCCCCCC(=O)NCCO |  | 3.6 (≈ 10.5 µM) | 6.5 (≈ 19 µM) |  | 3.7 (≈ 10.8 µM) | 23.5 (≈ 68.8 µM) | 9.8 (≈ 28.7 µM) | 20.4 (≈ 59.7 µM) | 4.1 (≈ 12 µM) | 2.8 (≈ 8.2 µM) | 6.5 (≈ 19 µM) | 4.1 (≈ 12 µM) | 8.8 (≈ 25.8 µM) | 6.3 (≈ 18.4 µM) | 6.6 (≈ 19.3 µM) | 5.4 (≈ 15.8 µM) |  | 7.6 (≈ 22.3 µM) | 3.4 (≈ 9.96 µM)
9 | COc1cccc2c1C(=O)c1c(O)c3c(c(O)c1C2=O)C[C@@](O)(C(=O)CO)C[C@@H]3O[C@H]1C[C@H](N)[C@H](O)[C@H](C)O1 [DOXORUBICIN] | 2.3 (≈ 4.23 µM) |  | 0.92 (≈ 1.69 µM) |  | 3.3 (≈ 6.07 µM) | 11.7 (≈ 21.5 µM) | 4.9 (≈ 9.02 µM) | > 25 |  |  |  |  | 7.6 (≈ 14 µM) |  |  | 1.6 (≈ 2.94 µM) |  | 4.1 (≈ 7.54 µM) | 
10 | CCCCCCCC/C=C\CCCCCCCC(=O)NCCO [OLEOYLETHANOLAMIDE] | 53.5 (≈ 164 µM) | 27.3 (≈ 83.9 µM) | 51.3 (≈ 158 µM) | 14.4 (≈ 44.2 µM) | 66.7 (≈ 205 µM) | 44.2 (≈ 136 µM) | 81 (≈ 249 µM) | 64.6 (≈ 198 µM) | 35.4 (≈ 109 µM) | 9.1 (≈ 28 µM) | 25.9 (≈ 79.6 µM) | 36.5 (≈ 112 µM) | 71.7 (≈ 220 µM) | 16.9 (≈ 51.9 µM) | 35.4 (≈ 109 µM) | 39.5 (≈ 121 µM) |  |  | 
